Source: article PMC4071626 (MedChemComm, 2013)

What was measured:
[1] = test system: CHK reaction in HCT-116 cells; experiment: Inhibition of [3H]PCho formation from [3H]Cho in whole HCT-116 cells; type: cell-based, human; conditions: HCT-116 cells incubated with [3H]Cho
Summary of the method: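 HCT-116 cells incubated with [3H]Cho plus test compound over a range of concentrations; [3H]PCho formed from [3H]Cho measured to follow dose-dependent change in cellular choline phosphorylation.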

Δ49N CHKA2 = Δ49N CHKA2 (Homo sapiens, UniProt P35790); experiment: Lineweaver-Burk reaction kinetics against Δ49N CHKA2; type: biochemical; conditions: 0.1, 1 or 10 μM inhibitor; choline or ATP varied, the other kept at KM
Summary of the method: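 Δ49N CHKA2 reaction kinetics run without inhibitor or with test compound at 0.1, 1 or 10 μM. Choline varied with ATP fixed at KM, or ATP varied with choline fixed at KM; double-reciprocal (Lineweaver–Burk) plots used to assign inhibition type versus each substrate.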

Sequence of Δ49N CHKA2 (P35790 50-457 limits assumed, stated change not applied): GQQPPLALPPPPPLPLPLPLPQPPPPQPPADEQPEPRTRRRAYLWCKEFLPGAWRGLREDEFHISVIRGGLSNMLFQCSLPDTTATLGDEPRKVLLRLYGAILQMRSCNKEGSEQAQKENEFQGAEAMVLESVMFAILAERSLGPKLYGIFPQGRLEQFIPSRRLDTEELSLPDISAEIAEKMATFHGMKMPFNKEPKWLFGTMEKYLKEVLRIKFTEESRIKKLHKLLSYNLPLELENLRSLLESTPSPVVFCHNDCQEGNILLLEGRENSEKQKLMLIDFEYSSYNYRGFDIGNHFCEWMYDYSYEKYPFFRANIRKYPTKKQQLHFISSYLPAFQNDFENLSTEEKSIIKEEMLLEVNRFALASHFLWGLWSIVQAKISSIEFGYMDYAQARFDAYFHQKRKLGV

Compound	Concentration above which [3H]PCho formation is inhibited >75% [1]	Type of inhibition (Lineweaver-Burk plots) (Δ49N CHKA2)
CN(C)c1cc[n+](CCCCCCCCCCCC[n+]2ccc(N(C)C)cc2)cc1.[Br-].[Br-] [Compound 8]	above 6.5 ± 4 μM	competitive with choline, but not with ATP
CN(C)c1cc[n+](CCCCCCCCCCCCn2cnc3c(N)ncnc32)cc1.[Br-] [Compound 12]		mixed type of inhibition
CN(C)c1cc[n+](CCCCCCCCCCCCCC[n+]2ccc(N(C)C)cc2)cc1.[Br-].[Br-] [Compound 13]	> 2.4 ± 1 µM	
